# The entries come from a sample that favours hits as a whole.
# IDH1 R132H inh = blocks human IDH1 R132H reductase activity; O75874; diaphorase/resazurin fluorescence, 60 min; inhibition, % at 10 µM; 0.18% of 70,000 active; in the data active = inhibition above about 34%; inconclusive = no clear call, values can overlap the other calls; inactive = below about 11%;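 also: 0% = DMSO and 100% = no enzyme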
# GASC1 inh = blocks human GASC-1 (KDM4C) demethylase activity; GST-KDM4C 2-372, H3K9me3 peptide, LANCE TR-FRET; 0.15% of 96,000 active; inhibition, % at 12.5 µM; Q9H3R0; AID 720574;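 active = mean replicate inhibition above about 25%, with at least 55% of replicates also reaching it, limit read from the data, passing the limit was not always enough; inconclusive = only one of those two conditions met; inactive = neither condition met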
# Target sequence (Q9H3R0 2-372 limits assumed): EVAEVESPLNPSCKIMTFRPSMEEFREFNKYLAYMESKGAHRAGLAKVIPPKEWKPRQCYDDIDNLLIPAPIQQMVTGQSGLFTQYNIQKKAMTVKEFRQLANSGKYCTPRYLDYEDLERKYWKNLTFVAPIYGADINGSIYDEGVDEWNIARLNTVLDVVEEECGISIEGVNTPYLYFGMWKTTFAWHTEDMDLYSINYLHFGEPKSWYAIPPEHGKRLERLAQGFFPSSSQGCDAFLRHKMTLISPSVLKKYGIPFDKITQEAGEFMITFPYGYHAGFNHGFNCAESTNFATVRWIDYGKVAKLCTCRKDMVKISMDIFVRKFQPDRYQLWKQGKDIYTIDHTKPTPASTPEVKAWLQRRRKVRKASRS
#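 reagent = H3K9me3 peptide substrate, Fe(II), 2-oxoglutarate | system = GST-tagged GASC-1 (JMJD2C) catalytic fragment, aa 2-372 | amount = enzyme final amount 10 nM | read-out = Fall in 671/618 emission ratio as inhibition | medium = HEPES buffer, pH 7.5, plus ascorbate | schedule = 30 min reaction, 60 min detection, RT | measured by = LANCE TR-FRET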
# T cruzi growth-1 = T. cruzi proliferation inhibition | inhibition, % at 8.34 µM | T. cruzi beta-gal in NIH3T3, GalScreen luminescence, 90 h | 5.9% of 77,000 active;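 active = mean inhibition above about 93%, with at least 55% of replicates each passing it, limit read from the data, passing the limit was not always enough; inconclusive = only one of those two conditions holds; inactive = neither condition holds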
# T cruzi growth-2 = Trypanosoma cruzi proliferation inhibition; shares compounds with T cruzi growth-1; inhibition, % at 8.35 µM; T. cruzi beta-gal in NIH3T3, GalScreen luminescence, 90 h; 72% of 5,600 active;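 active = mean replicate inhibition above about 95% and at least 55% of replicates individually reaching it, limit read from the data; inconclusive = only one of the two criteria is met; inactive = neither criterion is met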
# T cruzi growth-3 = blocks T. cruzi growth in NIH3T3 host cells | shares compounds with T cruzi growth-1 | T. cruzi beta-gal in NIH3T3, GalScreen luminescence, 90 h | inhibition, % at 2.09 µM | 21% of 5,600 active | AID 651740;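 active = mean inhibition above about 95%, with at least 55% of replicates also reaching it, limit read from the data; inconclusive = meets just one of the two conditions; inactive = meets neither condition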;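 also: plate controls were neutral control median for no effect and positive control median for full effect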
# NIH3T3 tox = NIH/3T3 (mouse) viability loss | shares compounds with T cruzi growth-1 | NIH/3T3 viability, CellTiter-Glo ATP luminescence, 90 h | cytotoxicity (signal decrease), % at 8.35 µM | 14% of 5,600 active | AID 651742;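 active = mean signal decrease across replicates above about 35% based on untreated-well scatter, with enough replicates individually passing, limit read from the data; inconclusive = no rule stated though some were filed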;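 also: 0% = median of neutral control wells and 100% = median of positive control wells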
# 3T3 cytotox 2 = NIH/3T3 (mouse) viability loss; NIH/3T3 viability, CellTiter-Glo ATP luminescence, 90 h; inhibition, % at 24.9 µM; shares compounds with T cruzi growth-1; 56% of 5,600 active;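 active = mean loss of cell viability signal at or above a set limit, and enough replicates individually reaching it; inconclusive = meets only the mean limit or only the replicate share; inactive = meets neither condition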;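 also: 0% = median of neutral control wells and 100% = median of positive control wells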
# * marks the source's active call; other numbers are inactive results; ? = inconclusive; / = no result shown; ! = not confirmed by another sample.
SMILES,IDH1 R132H inh,GASC1 inh,T cruzi growth-1,T cruzi growth-2,T cruzi growth-3,NIH3T3 tox,3T3 cytotox 2
CCCN(C)C[C@H]1Oc2cc(C#Cc3ccccn3)ccc2S(=O)(=O)N([C@@H](C)CO)C[C@H]1C,0,-1,-8,/,/,/,/
COc1cccc(C#Cc2ccc3c(c2)O[C@@H](CN(C)C(C)=O)[C@H](C)CN([C@@H](C)CO)S3(=O)=O)c1,0,0,?,107*,30,?,35*
CCCNC(=O)N1[C@@H](C#N)[C@H](c2ccc(C#Cc3ccc(F)cc3)cc2)[C@@H]1CO,/,-1,103*,105*,47,8,40*
CCCNC(=O)N1C[C@H](C)[C@@H](OC)CN(C)C(=O)c2cc(NC(=O)CC)ccc2OC[C@@H]1C,0,-1,?,-17,-2,3,-5
OC[C@@H]1[C@@H](c2ccc(C#Cc3ccccc3)cc2)[C@@H]2CN(Cc3cncnc3)CCCCN12,/,1,101*,98*,56,33,103*
C[C@@H](O)C#Cc1ccc([C@@H]2[C@@H](CO)N3CCCCN(S(=O)(=O)c4ccccc4)C[C@@H]23)cc1,/,3,117*,41,9,10,26*
CC1=C(C(=O)Nc2ccccc2C)C(c2cccc(F)c2)n2nc(CCCO)nc2N1 (centres undefined),0,/,/,/,/,/,/
CSc1cccc(NC(=O)CN(c2ccc3c(c2)OCCO3)S(C)(=O)=O)c1,1,/,/,/,/,/,/
C[C@H](CO)N1C[C@H](C)[C@H](CN(C)C(=O)Nc2ccc3c(c2)OCO3)OCCCC[C@H](C)Oc2ccc(NS(=O)(=O)c3ccc(Cl)cc3)cc2C1=O,/,0,97*,113*,57,-23,-26
C[C@@H]1CN([C@H](C)CO)C(=O)CCCn2nncc2CO[C@@H]1CN(C)S(=O)(=O)c1cccc(F)c1,-1,0,144*!,103*,1,14,19
C[C@@H]1CN([C@@H](C)CO)C(=O)c2cc(C#Cc3ccccc3F)cnc2O[C@H]1CN(C)S(C)(=O)=O,-6,1,69,/,/,/,/
C[C@@H]1CCCCO[C@H](CN(C)C(=O)Nc2cccc3ccccc23)[C@H](C)CN([C@H](C)CO)C(=O)c2cc(N(C)C)ccc2O1,0,1,99*,96*,23,11,13
Cc1ccc(C)c(NC(=O)c2ccc(OCC(=O)Nc3ccccc3C)cc2)c1,0,/,/,/,/,/,/
Cc1sc2ncnc(SCC(=O)NCc3ccccc3)c2c1C,0,/,/,/,/,/,/
CC1C=NC(S(=O)(=O)N2CC[C@@H]3[C@H]2c2cc(-c4ccccc4)ccc2N(C)[C@H]3CO)=N1 (some centres undefined),/,1,?,101*,84,-2,-11
CC(C)NC(=O)N1CC[C@@H]2[C@@H](CO)N(C)c3ccc(-c4ccc(F)cc4)cc3[C@@H]21,/,0,100*,105*,101*,-22,49*
COc1ccc(S(=O)(=O)N2CCCCN3[C@H](CO)[C@H](c4ccc(C5=CCCC5)cc4)[C@H]3C2)cc1,/,-1,94,/,/,/,/
C[C@@H]1CN([C@H](C)CO)C(=O)c2cc(N(C)C)ccc2O[C@@H](C)CCCCO[C@H]1CN(C)S(=O)(=O)c1ccc(Cl)cc1,3,-1,57,/,/,/,/
C[C@@H]1CN([C@H](C)CO)S(=O)(=O)c2ccc(C#CCN(C)C)cc2O[C@H]1CN(C)Cc1ccccc1,-1,0,107*,97*,84,45*,104*
C[C@@H]1CCCCO[C@H](CN(C)Cc2ccc(C(F)(F)F)cc2)[C@@H](C)CN([C@H](C)CO)C(=O)c2cc(NC(=O)C3CCCCC3)ccc2O1,/,2,70,/,/,/,/
CCN(CC(=O)Nc1ccc(OC)cc1)S(=O)(=O)c1ccc(C)cc1,0,/,/,/,/,/,/
C[C@H]1CN([C@@H](C)CO)C(=O)c2c(c3ccccc3n2C)-c2ccccc2CO[C@@H]1CN(C)S(=O)(=O)c1ccc(C#N)cc1,/,0,56,/,/,/,/
CCN1CCN(C(=O)C2CCCN2S(=O)(=O)c2cccc3nsnc23)CC1 (centres undefined),0,/,/,/,/,/,/
CC(C)(C)c1n[nH]c(C(C)(C)C)c1Cc1c(F)cccc1Cl,-1,/,/,/,/,/,/
C[C@@H]1CCCCO[C@H](CN(C)Cc2ccc(Cl)c(Cl)c2)[C@@H](C)CN([C@@H](C)CO)C(=O)c2cc(NC(=O)Nc3ccc(C(F)(F)F)cc3)ccc2O1,/,0,26,/,/,/,/
SMILES,IDH1 R132H inh,GASC1 inh,T cruzi growth-1,T cruzi growth-2,T cruzi growth-3,NIH3T3 tox,3T3 cytotox 2
CS(=O)(=O)N(CC(=O)Nc1cccc(C(F)(F)F)c1)c1ccc(Br)cc1,0,/,/,/,/,/,/
O=C(COc1cccc(NC(=O)c2ccccc2[N+](=O)[O-])c1)c1ccc(F)cc1,0,/,/,/,/,/,/
CCC(=O)N1[C@H](CO)[C@@H](c2ccc(-c3cccnc3)cc2)[C@@H]1CN(C)C(C)=O,/,-1,-5,/,/,/,/
CCn1c(SCC(=O)Nc2ccc3c(c2)OCCO3)nnc1-c1ccccc1O,0,/,/,/,/,/,/
CC(C)(C)c1ccc(C(=O)N2CCN(c3ccc([N+](=O)[O-])c(NCc4cccnc4)c3)CC2)cc1,-1,/,/,/,/,/,/
C[C@H]1CN([C@@H](C)CO)S(=O)(=O)c2ccc(-c3ccccc3F)cc2O[C@H]1CN(C)Cc1cccnc1,?,-3,95*,99*,84,67*,49*
CC1C=NC(S(=O)(=O)N2CC[C@H]3[C@@H](CO)N(C)c4ccc(-c5ccccc5)cc4[C@H]32)=N1 (some centres undefined),/,2,91,/,/,/,/
CCn1c(SCC(=O)Nc2cccc(C(F)(F)F)c2)nnc1-c1c[nH]c2ccccc12,0,/,/,/,/,/,/
CC(C)C#Cc1ccc2c(c1)O[C@H](CN(C)C(=O)C1CCC1)[C@@H](C)CN([C@@H](C)CO)S2(=O)=O,/,0,103*,111*,33,2,51*
COc1cc(C(=O)Nc2cccc(-c3nc4ncccc4o3)c2)cc(OC)c1OC,-1,/,/,/,/,/,/
